Drawing on ChEMBL document CHEMBL1125136, “Quinolone antibacterial agents substituted at the 7-position with spiroamines. Synthesis and structure-activity relationships” (1990), this text covers MIC, ED50 and minimum concentration for gyrase-mediated DNA cleavage for five compounds.

One test concerns Enterobacter cloacae. Kind of test: Evaluated for minimum inhibitory concentration against gram-negative bacteria Enterobacter cloacae HA 2646. The test is classed as functional.
The subject of test [1] is Enterococcus faecalis. Nature of the test: Evaluated for minimum inhibitory concentration against gram-positive bacteria Staphylococcus faecalis MGH-2.
Test [2] relates to Streptococcus pneumoniae. Nature of the test: In vivo protective dose was determined against Streptococcus pneumoniae SV-1 after peroral administration. To be noted: po, read-out: PD50.
For another test, the system named is Pseudomonas. Kind of test: Evaluated for minimum inhibitory concentration against gram-negative bacteria Pseudomonas rettgeri H1771. The test is classed as functional. The procedure, abridged:
(§1)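 Broth microdilution MIC by standard technique. Values come from duplicate experiments and are stated as accurate to ±50%.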

Test [3] relates to Escherichia coli. Kind of test: In vivo protective dose was determined in mouse protection assay in Escherichia coli Vogel after subcutaneous administration. It is filed as functional. The following applies: sc, read-out: PD50. The essentials: (§2)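 Female Charles River CD-1 mice were given an acute, lethal, systemic infection. A single dose of compound was given at the time of challenge, by the route stated in the line, with 16 animals per dose level. The read-out is the median protective dose (PD50, mg/kg). Per the footnote, values come from 16 animals per test, with a mean variation of ±34%.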

Test [4] relates to Escherichia coli. Nature of the test: In vivo protective dose for mouse protection assay in Escherichia coli Vogel after peroral administration. The test is classed as functional. The following applies: po, read-out: PD50. The procedure, abridged: as §2
The test system of test [5] is Pseudomonas aeruginosa. Nature of the test: Evaluated for minimum inhibitory concentration against gram-negative bacteria Pseudomonas aeruginosa UI-18. It is filed as functional. The procedure, abridged: as §1
For test [6], the system named is Streptococcus pyogenes. Nature of the test: In vivo protective dose was determined against Streptococcus pyogenes after subcutaneous administration. The following applies: sc, read-out: PD50.
Test [7] is described as follows: Evaluated for minimum inhibitory concentration against […] bacteria […] SV-1. The test is classed as functional. The procedure, abridged:
as §1

For test [8], the system named is Streptococcus pyogenes. Kind of test: In vivo protective dose was determined against Streptococcus pyogenes after peroral administration. The following applies: po, read-out: PD50.
The test system of test [9] is Pseudomonas aeruginosa. Kind of test: In vivo protective dose was determined against Pseudomonas aeruginosa UI-18. after subcutaneous administration. It is filed as functional. To be noted: sc, read-out: PD50. The essentials: as §2
Test [10] concerns Streptococcus pyogenes. Kind of test: Evaluated for minimum inhibitory concentration against gram-positive bacteria Streptococcus pyogenes C203.
The subject of test [11] is Staphylococcus aureus. Nature of the test: In vivo protective dose was determined against Staphylococcus aureus VC76. after subcutaneous administration. To be noted: sc, read-out: PD50. The test is classed as functional. The essentials: as §2
Test [12] deals with Staphylococcus aureus. Nature of the test: In vivo protective dose was determined against Staphylococcus aureus VC76 after peroral administration. It is filed as functional. The following applies: po, read-out: PD50. The procedure, abridged: as §2
The test system of test [13] is Escherichia coli. Nature of the test: Evaluated for minimum inhibitory concentration against gram-negative bacteria Escherichia coli Vogel. It is filed as functional. The procedure, abridged: as §1
The test system of test [14] is Staphylococcus aureus. Kind of test: Evaluated for minimum inhibitory concentration against […] bacteria Staphylococcus aureus UC-76. It is filed as functional. The essentials:
as §1

Test [15] concerns Escherichia coli. Nature of the test: Evaluated for minimum concentration needed to produce linear DNA at an intensity relative to oxolinic acid at 10 mg/mL. by gyrase mediated cleavage of DNA in Escherichia coli 560. The test is classed as functional. To be noted: read-out: MIC.
Test [16] has as its system Pseudomonas aeruginosa. Kind of test: In vivo protective dose was determined against Pseudomonas aeruginosa UI-18. after peroral administration. To be noted: po, read-out: PD50. The test is classed as functional. The essentials:
as §2

Test [17] concerns Staphylococcus aureus. Nature of the test: Evaluated for minimum inhibitory concentration against […] bacteria Staphylococcus aureus H228. It is filed as functional. The essentials:
as §1

Test [18] has as its system Streptococcus pneumoniae. Kind of test: In vivo protective dose was determined against Streptococcus pneumoniae SV-1 after subcutaneous administration. The following applies: sc, read-out: PD50.
The next test deals with Klebsiella pneumoniae. Kind of test: Evaluated for minimum inhibitory concentration against gram-negative bacteria Klebsiella pneumoniae MGH-2. The test is classed as functional. The procedure, abridged:
as §1

The subject of test [19] is Enterococcus faecalis. Kind of test: Evaluated for minimum inhibitory concentration against […] bacteria, Staphylococcus faecalis MGH-2. The test is classed as functional. The essentials:
as §1

≈ marks a conversion by molar mass, not a printed value.

For `CCn1cc(C(=O)O)c(=O)c2cc(F)c(N3CCC4(CCN(C)C4)C3)nc21` (stereo not drawn), the MIC with Enterobacter cloacae worked out at 0.4 µg/mL (≈ 1.07 µM); against Enterococcus faecalis [1], 0.2 µg/mL (≈ 0.534 µM); against Pseudomonas, 1.6 µg/mL (≈ 4.27 µM); against Pseudomonas aeruginosa [5] it was 1.6 µg/mL (≈ 4.27 µM); in [7], 0.8 µg/mL (≈ 2.14 µM); against Streptococcus pyogenes [10], 0.4 µg/mL (≈ 1.07 µM). The MIC in the test on Escherichia coli [13] was 0.1 µg/mL (≈ 0.267 µM); against Staphylococcus aureus [14] it was 0.025 µg/mL (≈ 0.0668 µM); with Staphylococcus aureus [17], 0.1 µg/mL (≈ 0.267 µM); in the test on Klebsiella pneumoniae, 0.4 µg/mL (≈ 1.07 µM). For the same compound, the ED50 with Streptococcus pneumoniae [2] is 30 mg/kg; with Escherichia coli [3], 4.4 mg/kg; in the test on Escherichia coli [4], 11.4 mg/kg; in the test with Streptococcus pyogenes [6], 13 mg/kg; with Streptococcus pyogenes [8] it was 27 mg/kg; in the test on Pseudomonas aeruginosa [9] it was 58 mg/kg. The ED50 with Staphylococcus aureus [11] stood at 3.6 mg/kg; in the test with Staphylococcus aureus [12], 8.5 mg/kg; in the test on Pseudomonas aeruginosa [16], 200 mg/kg; in the test with Streptococcus pneumoniae [18], 16 mg/kg. In addition, in the test on Escherichia coli [15], the minimum concentration for gyrase-mediated DNA cleavage came out at 10 µg/mL.
Consider `CCN1CCC2(CCN(c3c(F)cc4c(=O)c(C(=O)O)cn(CC)c4c3F)C2)C1` (stereo not drawn), for which the minimum inhibitory concentration (MIC) against Enterobacter cloacae came out at 0.4 µg/mL (≈ 0.987 µM); with Enterococcus faecalis [1] it was 0.2 µg/mL (≈ 0.493 µM); with Pseudomonas it was 1.6 µg/mL (≈ 3.95 µM); in the test with Pseudomonas aeruginosa [5] it was 3.1 µg/mL (≈ 7.65 µM); in [7], 0.8 µg/mL (≈ 1.97 µM); with Streptococcus pyogenes [10], 0.4 µg/mL (≈ 0.987 µM). For the same compound, the MIC against Escherichia coli [13] stood at 0.2 µg/mL (≈ 0.493 µM); in the test with Staphylococcus aureus [14], 0.1 µg/mL (≈ 0.247 µM); against Staphylococcus aureus [17], 0.2 µg/mL (≈ 0.493 µM); against Klebsiella pneumoniae it was 0.2 µg/mL (≈ 0.493 µM). For the same compound, the ED50 was 68 mg/kg in the test on Streptococcus pneumoniae [2]; 6 mg/kg in the test on Escherichia coli [3]; 13 mg/kg in the test on Escherichia coli [4]; 38 mg/kg with Streptococcus pyogenes [6]; 70 mg/kg in the test with Streptococcus pyogenes [8]; 180 mg/kg in the test on Pseudomonas aeruginosa [9]. The ED50 in the test on Pseudomonas aeruginosa [16] was over 100 mg/kg; with Streptococcus pneumoniae [18], 43 mg/kg. Further, the minimum concentration for gyrase-mediated DNA cleavage in the test with Escherichia coli [15] worked out at 5 µg/mL.
For `CCn1cc(C(=O)O)c(=O)c2cc(F)c(N3CCC4(CCN(C)C4)C3)c(F)c21` (stereo not drawn), the MIC against Enterobacter cloacae came out at 0.1 µg/mL (≈ 0.255 µM); in the test on Enterococcus faecalis [1], 0.1 µg/mL (≈ 0.255 µM); with Pseudomonas, 0.8 µg/mL (≈ 2.04 µM); against Pseudomonas aeruginosa [5] it was 0.8 µg/mL (≈ 2.04 µM); in test [7], 0.4 µg/mL (≈ 1.02 µM); in the test with Streptococcus pyogenes [10], 0.2 µg/mL (≈ 0.511 µM). For the same compound, the minimum inhibitory concentration (MIC) was 0.006 µg/mL (≈ 0.0153 µM) against Escherichia coli [13], 0.006 µg/mL (≈ 0.0153 µM) in the test on Staphylococcus aureus [14], 0.1 µg/mL (≈ 0.255 µM) with Staphylococcus aureus [17] and 0.1 µg/mL (≈ 0.255 µM) with Klebsiella pneumoniae. Further, the ED50 with Streptococcus pneumoniae [2] is 43 mg/kg; in the test on Escherichia coli [3], 3.4 mg/kg; in the test on Escherichia coli [4], 8.4 mg/kg; with Streptococcus pyogenes [6] it was 27 mg/kg; with Streptococcus pyogenes [8] it was 38 mg/kg; in the test on Pseudomonas aeruginosa [9], 70 mg/kg. For the same compound, the ED50 stood at 4 mg/kg with Staphylococcus aureus [11], 9 mg/kg in the test on Staphylococcus aureus [12], 140 mg/kg in the test on Pseudomonas aeruginosa [16] and 11 mg/kg in the test with Streptococcus pneumoniae [18]. The minimum concentration for gyrase-mediated DNA cleavage with Escherichia coli [15] is 1 µg/mL.
For `CCn1cc(C(=O)O)c(=O)c2cc(F)c(N3CCCC4(CCCNC4)C3)c(F)c21` (stereo not drawn), the MIC in the test with Enterobacter cloacae was 6.3 µg/mL (≈ 15.5 µM); in the test with Pseudomonas it was 25 µg/mL (≈ 61.7 µM); in the test with Pseudomonas aeruginosa [5] it was 12.5 µg/mL (≈ 30.8 µM); in test [7] it was 6.3 µg/mL (≈ 15.5 µM); with Streptococcus pyogenes [10], 3.1 µg/mL (≈ 7.65 µM); in the test on Escherichia coli [13], 3.1 µg/mL (≈ 7.65 µM). Further, the MIC against Staphylococcus aureus [14] turned out to be 0.4 µg/mL (≈ 0.987 µM); with Enterococcus faecalis [19], 3.1 µg/mL (≈ 7.65 µM); with Staphylococcus aureus [17], 3.1 µg/mL (≈ 7.65 µM); against Klebsiella pneumoniae it was 6.3 µg/mL (≈ 15.5 µM). In addition, the minimum concentration for gyrase-mediated DNA cleavage with Escherichia coli [15] came out at 7.5 µg/mL.
In the case of `CC1COc2c(N3CCC4(CCN(C)C4)C3)c(F)cc3c(=O)c(C(=O)O)cn1c23` (stereo not drawn), the MIC was 0.2 µg/mL (≈ 0.498 µM) against Enterobacter cloacae; 0.1 µg/mL (≈ 0.249 µM) in the test on Enterococcus faecalis [1]; 0.4 µg/mL (≈ 0.996 µM) with Pseudomonas; 0.8 µg/mL (≈ 1.99 µM) in the test on Pseudomonas aeruginosa [5]; 0.2 µg/mL (≈ 0.498 µM) in [7]; 0.1 µg/mL (≈ 0.249 µM) against Streptococcus pyogenes [10]. Besides, the MIC with Escherichia coli [13] came out at 0.025 µg/mL (≈ 0.0623 µM); against Staphylococcus aureus [14], 0.006 µg/mL (≈ 0.0149 µM); in the test on Staphylococcus aureus [17], 0.1 µg/mL (≈ 0.249 µM); against Klebsiella pneumoniae, 0.1 µg/mL (≈ 0.249 µM). The ED50 in the test with Streptococcus pneumoniae [2] was determined as 63 mg/kg; in the test with Escherichia coli [3], 4.5 mg/kg; in the test on Escherichia coli [4], 14 mg/kg; in the test with Streptococcus pyogenes [6], 6 mg/kg; in the test on Streptococcus pyogenes [8], 31 mg/kg; with Pseudomonas aeruginosa [9], 56 mg/kg. Besides, the ED50 in the test with Staphylococcus aureus [11] came to 2.1 mg/kg; in the test on Staphylococcus aureus [12], 12.5 mg/kg; in the test on Pseudomonas aeruginosa [16], 200 mg/kg; in the test on Streptococcus pneumoniae [18], 11.5 mg/kg. For the same compound, the minimum concentration for gyrase-mediated DNA cleavage in the test on Escherichia coli [15] is 1 µg/mL.
